From article PMC12783166 (Clinical Pharmacokinetics, 2025)
“Also recorded” adds a separate entry of the source.

Experiments:
[1] = Individual predicted steady-state exposures; format: in vivo, human; details: for AUC / Cmax: human, plasma, oral
In short: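 Steady-state AUC24, Ctrough, Cmax and Cavg were derived from each individual's Bayesian post hoc estimates from the final three-compartment population PK model, with sequential zero-/first-order lagged absorption. Values are summarised per […] as mean (SD) and median (5th–95th percentile).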

[2] = Covariate evaluation of model-predicted 60 mg steady-state exposures; format: in vivo, human
In short: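 Final population model predicted steady-state AUC24 and Cmax for 60 mg once daily in EM phase 2b/3, EM phase 3 and CM phase 3 patients. Covariates included renal function, age, sex, weight, race and comedication with BCRP inhibitors, BCRP substrates or statins. Each subgroup is given as a geometric mean ratio with 95% CI against its reference group.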

[3] = cited from earlier work
P-gp = details: cited from earlier work
BCRP = details: cited from earlier work
OAT1 = details: cited from earlier work
[4] = model-predicted steady state, 60 mg daily
[5] = oral administration of a 60-mg dose

C[C@@H]1[C@H](c2c(F)ccc(F)c2F)C[C@H](NC(=O)c2cnc3c(c2)C[C@@]2(C3)C(=O)Nc3ncccc32)C(=O)N1CC(F)(F)F [atogepant, Atogepant]
Ctrough, Mean (SD) ([1]; CGP-MD-01 EM, 60 mg QD): 23.6 (30) ng/mL | Ctrough, Median (5th to 95th percentile) ([1]; CGP-MD-01 EM, 60 mg QD): 19.5 (5.07–335) ng/mL | Time above ½EC90 (4.2 ng/mL or 7 nM), Mean (SD) ([1]; CGP-MD-01 EM, 60 mg QD): 24.0 (0.0) hr | Time above ½EC90 (4.2 ng/mL or 7 nM), Median (5th to 95th percentile) ([1]; CGP-MD-01 EM, 60 mg QD): 24.0 (24.0–24.0) hr | Cavg, Mean (SD) ([1]; ELEVATE EM, 60 mg QD): 147 (75) ng/mL | Cavg, Median (5th to 95th percentile) ([1]; ELEVATE EM, 60 mg QD): 138 (12.5–474) ng/mL | Ctrough, Mean (SD) ([1]; ELEVATE EM, 60 mg QD): 15.4 (13) ng/mL | Ctrough, Median (5th to 95th percentile) ([1]; ELEVATE EM, 60 mg QD): 13.4 (2.70–98.1) ng/mL | Time above ½EC90 (4.2 ng/mL or 7 nM), Mean (SD) ([1]; ELEVATE EM, 60 mg QD): 23.9 (0.79) hr | Time above ½EC90 (4.2 ng/mL or 7 nM), Median (5th to 95th percentile) ([1]; ELEVATE EM, 60 mg QD): 24.0 (17.5–24.0) hr | Cavg, Mean (SD) ([1]; PROGRESS CM, 30 mg BID): 157 (87) ng/mL | Cavg, Median (5th to 95th percentile) ([1]; PROGRESS CM, 30 mg BID): 135 (33.1–571) ng/mL | Ctrough, Mean (SD) ([1]; PROGRESS CM, 30 mg BID): 56.1 (43) ng/mL | Ctrough, Median (5th to 95th percentile) ([1]; PROGRESS CM, 30 mg BID): 42.4 (8.87–269) ng/mL | Time above ½EC90 (4.2 ng/mL or 7 nM), Mean (SD) ([1]; PROGRESS CM, 30 mg BID): 24.0 (0.0) hr | Time above ½EC90 (4.2 ng/mL or 7 nM), Median (5th to 95th percentile) ([1]; PROGRESS CM, 30 mg BID): 24.0 (24.0–24.0) hr | Cavg, Mean (SD) ([1]; PROGRESS CM, 60 mg QD): 139 (85) ng/mL | Cavg, Median (5th to 95th percentile) ([1]; PROGRESS CM, 60 mg QD): 120 (21.9–908) ng/mL | Ctrough, Mean (SD) ([1]; PROGRESS CM, 60 mg QD): 18.8 (24) ng/mL | Ctrough, Median (5th to 95th percentile) ([1]; PROGRESS CM, 60 mg QD): 14.4 (2.23–287) ng/mL | Time above ½EC90 (4.2 ng/mL or 7 nM), Mean (SD) ([1]; PROGRESS CM, 60 mg QD): 23.9 (0.88) hr | Time above ½EC90 (4.2 ng/mL or 7 nM), Median (5th to 95th percentile) ([1]; PROGRESS CM, 60 mg QD): 24.0 (15.5–24.0) hr | AUC ([1]; 10 mg, AUC24, Mean (SD), ADVANCE EM, 10 mg QD): 0.525 µg·h/mL | AUC ([1]; 10 mg, AUC24, Mean (SD), CGP-MD-01 EM, 10 mg QD): 0.461 µg·h/mL | AUC ([1]; 10 mg, AUC24, Median (5th to 95th percentile), ADVANCE EM, 10 mg QD): 0.464 µg·h/mL | AUC ([1]; 10 mg, AUC24, Median (5th to 95th percentile), CGP-MD-01 EM, 10 mg QD): 0.464 µg·h/mL | Cmax ([1]; 10 mg, Mean (SD), ADVANCE EM, 10 mg QD): 0.0817 µg/mL | Cmax ([1]; 10 mg, Mean (SD), CGP-MD-01 EM, 10 mg QD): 0.0745 µg/mL | Cmax ([1]; 10 mg, Median (5th to 95th percentile), ADVANCE EM, 10 mg QD): 0.0733 µg/mL | Cmax ([1]; 10 mg, Median (5th to 95th percentile), CGP-MD-01 EM, 10 mg QD): 0.0739 µg/mL | AUC ([1]; 30 mg, AUC24, Mean (SD), ADVANCE EM, 30 mg QD): 1.83 µg·h/mL | AUC ([1]; 30 mg, AUC24, Mean (SD), CGP-MD-01 EM, 30 mg BID): 3.9 µg·h/mL | AUC ([1]; 30 mg, AUC24, Mean (SD), CGP-MD-01 EM, 30 mg QD): 1.71 µg·h/mL | AUC ([1]; 30 mg, AUC24, Median (5th to 95th percentile), ADVANCE EM, 30 mg QD): 1.56 µg·h/mL | AUC ([1]; 30 mg, AUC24, Median (5th to 95th percentile), CGP-MD-01 EM, 30 mg BID): 3.18 µg·h/mL | AUC ([1]; 30 mg, AUC24, Median (5th to 95th percentile), CGP-MD-01 EM, 30 mg QD): 1.59 µg·h/mL | AUC ([1]; 30 mg, AUC24, Median (5th to 95th percentile), PROGRESS CM, 30 mg BID): 3.23 µg·h/mL | Cmax ([1]; 30 mg, Mean (SD), ADVANCE EM, 30 mg QD): 0.271 µg/mL | Cmax ([1]; 30 mg, Mean (SD), CGP-MD-01 EM, 30 mg BID): 0.327 µg/mL | Cmax ([1]; 30 mg, Mean (SD), CGP-MD-01 EM, 30 mg QD): 0.26 µg/mL | Cmax ([1]; 30 mg, Median (5th to 95th percentile), ADVANCE EM, 30 mg QD): 0.244 µg/mL | Cmax ([1]; 30 mg, Median (5th to 95th percentile), CGP-MD-01 EM, 30 mg BID): 0.284 µg/mL | Cmax ([1]; 30 mg, Median (5th to 95th percentile), CGP-MD-01 EM, 30 mg QD): 0.247 µg/mL | Cmax ([1]; 30 mg, Median (5th to 95th percentile), PROGRESS CM, 30 mg BID): 0.296 µg/mL | AUC ([1]; 60 mg, AUC24, Mean (SD), ADVANCE EM, 60 mg QD): 3.74 µg·h/mL | AUC ([1]; 60 mg, AUC24, Mean (SD), CGP-MD-01 EM, 60 mg BID): 7.94 µg·h/mL | AUC ([1]; 60 mg, AUC24, Mean (SD), CGP-MD-01 EM, 60 mg QD): 3.64 µg·h/mL | AUC ([1]; 60 mg, AUC24, Mean (SD), ELEVATE EM, 60 mg QD): 3.53 µg·h/mL | AUC ([1]; 60 mg, AUC24, Median (5th to 95th percentile), ADVANCE EM, 60 mg QD): 3.22 µg·h/mL | AUC ([1]; 60 mg, AUC24, Median (5th to 95th percentile), CGP-MD-01 EM, 60 mg BID): 6.9 µg·h/mL | AUC ([1]; 60 mg, AUC24, Median (5th to 95th percentile), CGP-MD-01 EM, 60 mg QD): 3.45 µg·h/mL | AUC ([1]; 60 mg, AUC24, Median (5th to 95th percentile), ELEVATE EM, 60 mg QD): 3.31 µg·h/mL | AUC ([1]; 60 mg, AUC24, Median (5th to 95th percentile), PROGRESS CM, 60 mg QD): 2.9 µg·h/mL | Cmax ([1]; 60 mg, Mean (SD), ADVANCE EM, 60 mg QD): 0.561 µg/mL | Cmax ([1]; 60 mg, Mean (SD), CGP-MD-01 EM, 60 mg BID): 0.634 µg/mL | Cmax ([1]; 60 mg, Mean (SD), CGP-MD-01 EM, 60 mg QD): 0.545 µg/mL | Cmax ([1]; 60 mg, Median (5th to 95th percentile), ADVANCE EM, 60 mg QD): 0.504 µg/mL | Cmax ([1]; 60 mg, Median (5th to 95th percentile), PROGRESS CM, 60 mg QD): 0.504 µg/mL | Effect of mild or moderate renal impairment on atogepant PK ([2]; model-predicted): no clinically relevant effect | Change of Cmax with BCRP inhibitors [2, 4]: No change; also recorded: no impact | Decrease of AUC24 with use of BCRP inhibitors [2, 4]: 1% | Decrease of AUC24 with use of BCRP substrates [2, 4]: 3% | Decrease of Cmax with use of BCRP substrates [2, 4]: 3% | Increase of AUC24 with use of statins [2, 4]: 14% | Increase of Cmax with use of statins [2, 4]: 13% | Effect of age, BCRP inhibitors, BCRP substrates, statins, body weight, race, renal function and sex on steady-state AUC24 and Cmax ([2]; model-predicted, 60 mg daily, compared with reference groups): < 20% | Area under the concentration–time curve (AUC) ([3]; 60-mg dose): ~ 3470 ng h/mL | Dose proportionality of PK [3]: dose-proportional up to a 300-mg single dose and multiple doses of 170 mg/day | Food effect [3]: no clinically significant food effect | Half-life (t1/2) [3]: ~ 11 h | Accumulation ([3]; multiple doses): no accumulation | Maximum plasma concentration (Cmax) [3, 5]: ~ 740 ng/mL | Time to achieve a pharmacologically effective concentration [3, 5]: ≤ 30 min | Transporter substrate status (P-gp): substrate | Transporter substrate status (BCRP): substrate | Transporter substrate status (OAT1): substrate
